1 compound from publication PMC3963460 (Synthesis, 2013) can be followed below.

This experiment concerns the target PKC rat-brain isozyme mixture. Put plainly: Protein kinase C isozyme mixture competitive binding assay with. The conditions noted are these: read-out: Kd of (^3H)PDBu; measured under these assay conditions. Put shortly:
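Rat-brain PKC isozyme mixture in Tris-HCl pH 7.4 buffer with KCl, CaCl2 and BSA, plus phosphatidylserine vesicles; (3H)PDBu added in DMSO. Triplicate vials incubated at 37 °C for 90 min, then 15 min on ice. Nonspecific binding from an unlabelled analogue at 5 μM assay concentration. Filtered through poly(ethyleneamine)-soaked filters, washed with ice-cold 20 mM Tris pH 7.4, scintillation-counted.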

As a reminder, the Kd is the constant that tells how readily two partners part at equilibrium. Consider `CCCC(=O)OC1C(C)C2(O)C(C=C(CO)CC3(O)C(=O)C(C)=CC32)C2C(C)(C)C12OC(=O)CCC` (stereo not shown) [(^3H)PDBu, (^3H)phorbol dibutyrate], for which the Kd was 1.55 nM.
